Data reported in PubChem BioAssay AID588386 (Southern Research Specialized Biocontainment Screening …, 2011).
Active and inactive are the calls of the source.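 Rule for the calls: active = phage lysis blocked by at least 50% at any tested dose; inconclusive = replicate wells disagree with each other; inactive = the rest.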

Tested on: not listed separately
Experiment: inhibitors of K1F phage lysis, dose response, capsule biogenesis inhibitor project, E. coli UTI89, set 6 (AID 588386)
Conditions: E. coli UTI89 K1F phage lysis inhibition, OD600; at 100 µM (top of the series)
How it was run: (§1)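 System: E. coli UTI89 (K1) and kpsM mutant; buffer or medium: LB growth medium; incubation: 1.25 h compound pre-phage, 3 h lysis read, 37 °C shaking; technique: OD600 absorbance; read-out: phage lysis judged from OD600 3 h after phage infection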

**Q.** With `O=C(Nc1ccc(C(F)(F)F)cc1)c1ccc2[nH]ccc2c1` as the compound, how does the inhibition of phage lysis read?
**A.** -0.66% (inactive)

**Q.** With `O=C(Nc1ccc(Br)cc1)c1ccc2nc[nH]c2c1` as the compound, how does the inhibition of phage lysis read?
**A.** 0% (inactive)

**Q.** With `COC(=O)c1ccc(NC(=O)c2ccc3ncsc3c2)cc1` as the compound, how does the inhibition of phage lysis read?
**A.** 11.5% (inactive)

**Q.** Which inhibition of phage lysis does the source give for `O=C(Nc1cccc(F)c1)c1ccc2nc[nH]c2c1` here?
**A.** 0% (inactive)

**Q.** For `O=C(Nc1ccccc1F)c1ccc2[nH]ccc2c1`, which inhibition of phage lysis is on record?
**A.** 0.33% (inactive)

**Q.** For `O=C(Nc1ccc(F)cc1)c1ccc2[nH]ccc2c1`, which inhibition of phage lysis is on record?
**A.** -0.29% (inactive)

**Q.** Which inhibition of phage lysis does the source give for `O=C(Nc1cccnc1)c1ccc2ncsc2c1` here?
**A.** 1.77% (inactive)

**Q.** For `COc1ccc(NC(=O)c2ccc3ncsc3c2)cc1`, which inhibition of phage lysis is on record?
**A.** 3.54% (inactive)

**Q.** Which inhibition of phage lysis does the source give for `COc1ccc(NC(=O)c2ccc3[nH]ccc3c2)cc1` here?
**A.** -14.7% (inactive)

**Q.** Which inhibition of phage lysis does the source give for `O=C(Nc1cccc(F)c1)c1ccc2ncsc2c1` here?
**A.** 0.9% (inactive)

**Q.** For `O=C(Nc1ccc(Cl)cc1)c1ccc2[nH]ccc2c1`, which inhibition of phage lysis is on record?
**A.** 0.86% (inactive)

**Q.** For `Cc1ccc(NC(=O)c2ccc3ncsc3c2)cc1`, which inhibition of phage lysis is on record?
**A.** 0% (inactive)

**Q.** Which inhibition of phage lysis does the source give for `Cc1ccc(NC(=O)c2ccc3[nH]ccc3c2)cc1` here?
**A.** -2.3% (inactive)

**Q.** Which inhibition of phage lysis does the source give for `O=C(NCc1ccco1)c1ccc2nc[nH]c2c1` here?
**A.** 0% (inactive)

**Q.** For `O=C(Nc1ccc(C(F)(F)F)cc1)c1ccc2nc[nH]c2c1`, which inhibition of phage lysis is on record?
**A.** -0.68% (inactive)

**Q.** For `O=C(Nc1cccnc1)c1ccc2[nH]ccc2c1`, which inhibition of phage lysis is on record?
**A.** 0.87% (inactive)

**Q.** With `O=C(NCc1ccco1)c1ccc2ncsc2c1` as the compound, how does the inhibition of phage lysis read?
**A.** 0.88% (inactive)

**Q.** Which inhibition of phage lysis does the source give for `O=C(Nc1cccc(F)c1)c1ccc2[nH]ccc2c1` here?
**A.** -0.99% (inactive)

**Q.** Which inhibition of phage lysis does the source give for `O=C(Nc1ccncc1)c1ccc2[nH]ccc2c1` here?
**A.** 0.29% (inactive)

**Q.** For `O=C(NCc1ccco1)c1ccc2[nH]ccc2c1`, which inhibition of phage lysis is on record?
**A.** 0.86% (inactive)

**Q.** With `O=C(Nc1ccc(Cl)cc1)c1ccc2ncsc2c1` as the compound, how does the inhibition of phage lysis read?
**A.** 1.47% (inactive)

**Q.** Which inhibition of phage lysis does the source give for `O=C(Nc1ccccc1F)c1ccc2ncccc2c1` here?
**A.** -2.29% (inactive)

**Q.** Which inhibition of phage lysis does the source give for `O=C(Nc1ccccc1F)c1ccc2nc[nH]c2c1` here?
**A.** 0.34% (inactive)

**Q.** For `O=C(Nc1ccc(F)cc1)c1ccc2nc[nH]c2c1`, which inhibition of phage lysis is on record?
**A.** 0.99% (inactive)

**Q.** With `O=C(Nc1cccc(F)c1)c1ccc2ncccc2c1` as the compound, how does the inhibition of phage lysis read?
**A.** -1.15% (inactive)

**Q.** With `O=C(Nc1ccc(Cl)cc1)c1ccc2ncccc2c1` as the compound, how does the inhibition of phage lysis read?
**A.** 1.19% (inactive)

**Q.** For `O=C(Nc1ccc(Cl)cc1)c1ccc2nc[nH]c2c1`, which inhibition of phage lysis is on record?
**A.** -0.32% (inactive)

**Q.** Which inhibition of phage lysis does the source give for `O=C(Nc1ccc(Br)cc1)c1ccc2ncsc2c1` here?
**A.** 0% (inactive)

**Q.** For `O=C(Nc1cccnc1)c1ccc2ncccc2c1`, which inhibition of phage lysis is on record?
**A.** 0.61% (inactive)

**Q.** Which inhibition of phage lysis does the source give for `O=C(Nc1ccc(C(F)(F)F)cc1)c1ccc2ncsc2c1` here?
**A.** 16.7% (inactive)

**Q.** With `O=C(Nc1ccc(Br)cc1)c1ccc2[nH]ccc2c1` as the compound, how does the inhibition of phage lysis read?
**A.** 1.16% (inactive)

**Q.** For `O=C(Nc1ccccn1)c1ccc2nc[nH]c2c1`, which inhibition of phage lysis is on record?
**A.** 0% (inactive)

**Q.** For `COc1ccc(NC(=O)c2ccc3nc[nH]c3c2)cc1`, which inhibition of phage lysis is on record?
**A.** 0.32% (inactive)

**Q.** For `O=C(Nc1ccc(F)cc1)c1ccc2ncsc2c1`, which inhibition of phage lysis is on record?
**A.** -0.68% (inactive)

**Q.** With `O=C(Nc1ccncc1)c1ccc2ncccc2c1` as the compound, how does the inhibition of phage lysis read?
**A.** 0% (inactive)

**Q.** For `O=C(Nc1ccc(F)cc1)c1ccc2ncccc2c1`, which inhibition of phage lysis is on record?
**A.** 0.3% (inactive)

**Q.** Which inhibition of phage lysis does the source give for `COC(=O)c1ccc(NC(=O)c2ccc3[nH]ccc3c2)cc1` here?
**A.** 0.87% (inactive)

**Q.** Which inhibition of phage lysis does the source give for `O=C(Nc1ccccc1F)c1ccc2ncsc2c1` here?
**A.** 0.6% (inactive)

**Q.** With `O=C(NCc1ccco1)c1ccc2ncccc2c1` as the compound, how does the inhibition of phage lysis read?
**A.** 0.91% (inactive)

**Q.** For `O=C(Nc1ccccn1)c1ccc2ncccc2c1`, which inhibition of phage lysis is on record?
**A.** 1.21% (inactive)

Tested on: E. coli UTI89 K1F phage lysis inhibition, OD600
Experiment: as above
Conditions: not given
How it was run: as §1

**Q.** For `O=C(Nc1ccncc1)c1ccc2ncsc2c1`, which IC50 is on record?
**A.** 1640 nM
